Measured values as given in ChEMBL document CHEMBL5058577, “EUbOPEN Chemogenomics Library 2 (Multiplex)” (2022).

System: U2OS
Test: Multiplex assay against U2OS
Type: toxicity, cell-based
Conditions: human
Method in brief: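 On a CQ1 microscope at 37°C and 5% CO2, live cells were imaged after compound addition. They had been stained at seeding with Hoechst33342, BioTracker Green Microtubule Cytoskeleton Dye, MitoTracker Red and Annexin V Alexa Fluor 680. CellPathfinder machine-learning gating assigned cells to Hoechst high-intensity objects or normal cells, normal cells to healthy, pyknosed or fragmented nuclei, and pyknosed cells to mitotic or apoptotic. Tubulin, mitochondrial-mass and membrane-permeability phenotypes are per cents of healthy-nucleus cells.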

[1] = 12 h, 1 µM, compound concentration 1 uM, replicate 1
[2] = 12 h, 1 µM, compound concentration 1 uM, replicate 2
[3] = 12 h, 10 µM, compound concentration 10 uM, replicate 1
[4] = 12 h, 10 µM, compound concentration 10 uM, replicate 2
[5] = 24 h, 1 µM, compound concentration 1 uM, replicate 1
[6] = 24 h, 1 µM, compound concentration 1 uM, replicate 2
[7] = 24 h, 10 µM, compound concentration 10 uM, replicate 1
[8] = 24 h, 10 µM, compound concentration 10 uM, replicate 2
[9] = 48 h, 1 µM, compound concentration 1 uM, replicate 1
[10] = 48 h, 1 µM, compound concentration 1 uM, replicate 2
[11] = 48 h, 10 µM, compound concentration 10 uM, replicate 1
[12] = 48 h, 10 µM, compound concentration 10 uM, replicate 2

O=C(NCCO)c1cccc(-c2cc(Nc3ccc(OC(F)(F)F)cc3)ncn2)c1
Population Apoptotic (%) [1]: 64%
Population Fragmented Nuclei (%) [1]: 13%
Population Healthy Nuclei (%) [1]: 72%
Population Hoechst High Intensity Objects (%) [1]: 1%
Population Membrane Permeable-Phenotype (%) [1]: 3%
Population Mitochondria Different-Phenotype (%) [1]: 3%
Population Mitotic Cells (%) [1]: 35%
Population Normal (%) [1]: 98%
Population Pyknosed Nuclei (%) [1]: 13%
Population Tubulin-Different-Phenotype (%) [1]: 1%
Total Cell Count [1]: 213
Population Apoptotic (%) [2]: 84%
Population Fragmented Nuclei (%) [2]: 15%
Population Healthy Nuclei (%) [2]: 73%
Population Membrane Permeable-Phenotype (%) [2]: 4%
Population Mitotic Cells (%) [2]: 15%
Population Pyknosed Nuclei (%) [2]: 10%
Population Tubulin-Different-Phenotype (%) [2]: 4%
Total Cell Count [2]: 128
Population Apoptotic (%) [3]: 84%
Population Fragmented Nuclei (%) [3]: 21%
Population Healthy Nuclei (%) [3]: 66%
Population Hoechst High Intensity Objects (%) [3]: 4%
Population Membrane Permeable-Phenotype (%) [3]: 9%
Population Mitochondria Different-Phenotype (%) [3]: 7%
Population Mitotic Cells (%) [3]: 15%
Population Normal (%) [3]: 95%
Population Pyknosed Nuclei (%) [3]: 12%
Population Tubulin-Different-Phenotype (%) [3]: 6%
Total Cell Count [3]: 274
Population Apoptotic (%) [4]: 100%
Population Fragmented Nuclei (%) [4]: 20%
Population Healthy Nuclei (%) [4]: 68%
Population Hoechst High Intensity Objects (%) [4]: 2%
Population Mitochondria Different-Phenotype (%) [4]: 15%
Population Mitotic Cells (%) [4]: 0%
Population Normal (%) [4]: 97%
Population Tubulin-Different-Phenotype (%) [4]: 3%
Total Cell Count [4]: 77
Population Apoptotic (%) [5]: 70%
Population Fragmented Nuclei (%) [5]: 16%
Population Healthy Nuclei (%) [5]: 73%
Population Hoechst High Intensity Objects (%) [5]: 1%
Population Membrane Permeable-Phenotype (%) [5]: 3%
Population Mitochondria Different-Phenotype (%) [5]: 3%
Population Mitotic Cells (%) [5]: 29%
Population Normal (%) [5]: 98%
Population Pyknosed Nuclei (%) [5]: 9%
Population Tubulin-Different-Phenotype (%) [5]: 2%
Total Cell Count [5]: 256
Population Apoptotic (%) [6]: 86%
Population Fragmented Nuclei (%) [6]: 20%
Population Healthy Nuclei (%) [6]: 69%
Population Membrane Permeable-Phenotype (%) [6]: 7%
Population Mitochondria Different-Phenotype (%) [6]: 5%
Population Mitotic Cells (%) [6]: 13%
Population Tubulin-Different-Phenotype (%) [6]: 4%
Total Cell Count [6]: 156
Population Apoptotic (%) [7]: 82%
Population Fragmented Nuclei (%) [7]: 22%
Population Healthy Nuclei (%) [7]: 64%
Population Hoechst High Intensity Objects (%) [7]: 4%
Population Membrane Permeable-Phenotype (%) [7]: 6%
Population Mitochondria Different-Phenotype (%) [7]: 3%
Population Mitotic Cells (%) [7]: 17%
Population Normal (%) [7]: 95%
Population Pyknosed Nuclei (%) [7]: 12%
Population Tubulin-Different-Phenotype (%) [7]: 1%
Total Cell Count [7]: 344
Population Apoptotic (%) [8]: 100%
Population Fragmented Nuclei (%) [8]: 15%
Population Healthy Nuclei (%) [8]: 78%
Population Hoechst High Intensity Objects (%) [8]: 1%
Population Membrane Permeable-Phenotype (%) [8]: 12%
Population Mitochondria Different-Phenotype (%) [8]: 13%
Population Mitotic Cells (%) [8]: 0%
Population Normal (%) [8]: 98%
Population Pyknosed Nuclei (%) [8]: 5%
Population Tubulin-Different-Phenotype (%) [8]: 4%
Total Cell Count [8]: 96
Population Apoptotic (%) [9]: 88%
Population Fragmented Nuclei (%) [9]: 15%
Population Healthy Nuclei (%) [9]: 75%
Population Hoechst High Intensity Objects (%) [9]: 2%
Population Membrane Permeable-Phenotype (%) [9]: 6%
Population Mitochondria Different-Phenotype (%) [9]: 3%
Population Mitotic Cells (%) [9]: 11%
Population Normal (%) [9]: 97%
Population Pyknosed Nuclei (%) [9]: 8%
Population Tubulin-Different-Phenotype (%) [9]: 4%
Total Cell Count [9]: 417
Population Apoptotic (%) [10]: 96%
Population Fragmented Nuclei (%) [10]: 20%
Population Healthy Nuclei (%) [10]: 65%
Population Membrane Permeable-Phenotype (%) [10]: 9%
Population Mitochondria Different-Phenotype (%) [10]: 4%
Population Mitotic Cells (%) [10]: 3%
Population Pyknosed Nuclei (%) [10]: 14%
Population Tubulin-Different-Phenotype (%) [10]: 6%
Total Cell Count [10]: 206
Population Apoptotic (%) [11]: 92%
Population Fragmented Nuclei (%) [11]: 18%
Population Healthy Nuclei (%) [11]: 72%
Population Hoechst High Intensity Objects (%) [11]: 3%
Population Membrane Permeable-Phenotype (%) [11]: 8%
Population Mitochondria Different-Phenotype (%) [11]: 3%
Population Mitotic Cells (%) [11]: 7%
Population Normal (%) [11]: 96%
Population Pyknosed Nuclei (%) [11]: 9%
Population Tubulin-Different-Phenotype (%) [11]: 6%
Total Cell Count [11]: 473
Population Apoptotic (%) [12]: 91%
Population Fragmented Nuclei (%) [12]: 26%
Population Healthy Nuclei (%) [12]: 64%
Population Hoechst High Intensity Objects (%) [12]: 2%
Population Membrane Permeable-Phenotype (%) [12]: 5%
Population Mitochondria Different-Phenotype (%) [12]: 7%
Population Mitotic Cells (%) [12]: 8%
Population Normal (%) [12]: 97%
Population Pyknosed Nuclei (%) [12]: 8%
Population Tubulin-Different-Phenotype (%) [12]: 1%
Total Cell Count [12]: 143
